The values that follow come from PMC12814486 (Bioorganic & medicinal chemistry, 2025).

In data set [1] the target is 5-HT2A (Homo sapiens, UniProt P28223). Nature of the data set: NIMH PDSP binding screen. The conditions noted are these: read-out: Inhibition (%) 5-HT2A.
Data set [2] is described as follows: Solubility assay. In kind it is physicochemical. The conditions noted are these: sodium phosphate buffer, pH 7.4, aqueous buffer, kinetic from dmso stock.
Data set [3] addresses T1, human sEH (Homo sapiens, UniProt P34913).
T1 sequence (P34913 1-555): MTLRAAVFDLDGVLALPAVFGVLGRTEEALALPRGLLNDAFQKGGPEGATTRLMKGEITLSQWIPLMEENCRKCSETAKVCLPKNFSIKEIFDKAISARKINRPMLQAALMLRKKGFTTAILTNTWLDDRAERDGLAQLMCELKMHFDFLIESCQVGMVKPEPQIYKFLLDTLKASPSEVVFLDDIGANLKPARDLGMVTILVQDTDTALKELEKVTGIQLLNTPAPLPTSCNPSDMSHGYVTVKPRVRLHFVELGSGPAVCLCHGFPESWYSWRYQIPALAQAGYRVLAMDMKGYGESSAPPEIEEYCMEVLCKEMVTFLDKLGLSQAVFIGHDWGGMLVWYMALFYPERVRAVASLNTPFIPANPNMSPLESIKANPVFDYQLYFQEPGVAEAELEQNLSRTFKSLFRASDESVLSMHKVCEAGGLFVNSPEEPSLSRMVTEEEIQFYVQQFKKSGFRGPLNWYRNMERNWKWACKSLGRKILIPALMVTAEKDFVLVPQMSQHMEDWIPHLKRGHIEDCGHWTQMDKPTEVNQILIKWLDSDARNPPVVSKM
Nature of the data set: sEH inhibition assay. In kind it is biochemical.

Data set [4] addresses Mu opioid (MOR) (Homo sapiens, UniProt P35372). Nature of the data set: NIMH PDSP binding screen. The conditions noted are these: read-out: Inhibition (%) Mu opioid (MOR).
Data set [5] addresses Delta opioid (DOR) (Homo sapiens, UniProt P41143). Kind of data set: NIMH PDSP binding screen. Conditions: read-out: Inhibition (%) Delta opioid (DOR).
For data set [6], the target named is T2, human FAAH (Homo sapiens, UniProt O00519).
T2 sequence (O00519 1-579): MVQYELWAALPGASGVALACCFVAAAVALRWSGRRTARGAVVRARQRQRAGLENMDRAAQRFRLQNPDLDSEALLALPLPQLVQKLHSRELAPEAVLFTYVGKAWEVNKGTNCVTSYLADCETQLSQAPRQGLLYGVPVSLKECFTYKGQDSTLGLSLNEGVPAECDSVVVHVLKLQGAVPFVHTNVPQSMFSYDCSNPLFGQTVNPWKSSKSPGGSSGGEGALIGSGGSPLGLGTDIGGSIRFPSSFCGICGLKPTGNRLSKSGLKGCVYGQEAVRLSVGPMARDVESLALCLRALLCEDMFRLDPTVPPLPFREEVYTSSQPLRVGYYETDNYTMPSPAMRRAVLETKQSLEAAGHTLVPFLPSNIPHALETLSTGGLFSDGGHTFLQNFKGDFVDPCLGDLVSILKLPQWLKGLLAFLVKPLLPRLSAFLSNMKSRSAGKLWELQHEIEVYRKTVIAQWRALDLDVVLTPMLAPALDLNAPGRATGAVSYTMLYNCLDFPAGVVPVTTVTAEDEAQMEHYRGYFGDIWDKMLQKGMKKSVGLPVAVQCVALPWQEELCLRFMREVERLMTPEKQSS
Nature of the data set: FAAH inhibition assay. It is filed as biochemical.

The target in data set [7] is T3, mouse sEH (Mus musculus, UniProt P34914).
T3 sequence (P34914 1-554): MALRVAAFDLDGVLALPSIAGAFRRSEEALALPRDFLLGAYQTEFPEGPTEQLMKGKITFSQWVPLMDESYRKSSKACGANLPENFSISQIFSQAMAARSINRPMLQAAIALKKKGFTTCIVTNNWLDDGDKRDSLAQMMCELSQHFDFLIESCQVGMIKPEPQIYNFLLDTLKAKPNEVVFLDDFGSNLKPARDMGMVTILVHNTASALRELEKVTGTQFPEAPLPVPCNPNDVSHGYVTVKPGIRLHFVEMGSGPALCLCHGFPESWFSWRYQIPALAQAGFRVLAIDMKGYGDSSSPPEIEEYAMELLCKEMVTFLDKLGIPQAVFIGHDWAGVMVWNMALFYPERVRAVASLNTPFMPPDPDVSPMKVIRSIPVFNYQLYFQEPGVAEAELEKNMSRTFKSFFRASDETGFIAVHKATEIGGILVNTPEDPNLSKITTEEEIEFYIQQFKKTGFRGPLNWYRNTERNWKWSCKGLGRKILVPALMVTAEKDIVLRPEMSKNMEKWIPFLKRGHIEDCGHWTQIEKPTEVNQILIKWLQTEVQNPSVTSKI
Nature of the data set: sEH inhibition assay. It is filed as biochemical.

The target of data set [8] is Kappa opioid (KOR) (Homo sapiens, UniProt P41145). Nature of the data set: NIMH PDSP binding screen. The conditions noted are these: read-out: Inhibition (%) Kappa opioid (KOR).
Kappa opioid (KOR), sequence (P41145 whole entry): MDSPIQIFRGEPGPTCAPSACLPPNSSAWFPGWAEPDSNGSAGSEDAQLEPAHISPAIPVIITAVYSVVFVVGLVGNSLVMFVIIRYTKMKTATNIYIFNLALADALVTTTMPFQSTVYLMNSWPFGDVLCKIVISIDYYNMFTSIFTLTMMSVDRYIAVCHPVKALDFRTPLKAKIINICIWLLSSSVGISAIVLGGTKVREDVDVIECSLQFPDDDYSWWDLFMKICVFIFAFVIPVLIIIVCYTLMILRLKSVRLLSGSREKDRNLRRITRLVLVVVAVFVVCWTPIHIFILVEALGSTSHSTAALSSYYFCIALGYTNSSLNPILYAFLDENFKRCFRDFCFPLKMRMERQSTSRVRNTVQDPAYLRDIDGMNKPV
The target of data set [9] is 5-HT1B (Homo sapiens, UniProt P28222). Kind of data set: NIMH PDSP binding screen. Conditions: read-out: Inhibition (%) 5-HT1B.
5-HT1B, sequence (P28222 whole entry, species assumed): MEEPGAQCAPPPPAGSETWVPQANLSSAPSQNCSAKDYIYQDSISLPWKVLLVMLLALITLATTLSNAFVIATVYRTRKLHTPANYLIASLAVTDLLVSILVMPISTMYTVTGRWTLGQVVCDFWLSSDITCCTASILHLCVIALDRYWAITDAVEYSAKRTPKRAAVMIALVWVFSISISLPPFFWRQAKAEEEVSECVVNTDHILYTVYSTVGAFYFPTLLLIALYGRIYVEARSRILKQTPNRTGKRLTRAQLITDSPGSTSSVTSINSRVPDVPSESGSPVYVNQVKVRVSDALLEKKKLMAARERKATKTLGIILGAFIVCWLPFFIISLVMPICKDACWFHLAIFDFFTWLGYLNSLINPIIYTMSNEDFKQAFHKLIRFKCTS
Data set [10] is described as follows: Microsomal stability assay in liver microsomes. In kind it is in vitro ADME. Conditions: rat, pH 7.4. The procedure, abridged: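 Test compound was taken from a 1 mM DMSO stock. It was preincubated 5 min at 37 °C with liver microsomes in 0.1 M phosphate buffer, pH 7.4. Reaction was started with an NADPH regenerating system (glucose-6-phosphate, NADPH, glucose-6-phosphate dehydrogenase, MgCl2) and quenched with methanol at 0, 10, 20, 30 and 60 min. Samples were centrifuged and read by LC-MS SIM as peak area ratio to internal standard. k = negative slope of ln ratio vs time; CLint = k/P (P = protein concentration). Duplicates or triplicates were averaged.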

The target in data set [11] is T4, 5-HT2C (Homo sapiens, UniProt P28335).
T4 sequence (P28335 33-458): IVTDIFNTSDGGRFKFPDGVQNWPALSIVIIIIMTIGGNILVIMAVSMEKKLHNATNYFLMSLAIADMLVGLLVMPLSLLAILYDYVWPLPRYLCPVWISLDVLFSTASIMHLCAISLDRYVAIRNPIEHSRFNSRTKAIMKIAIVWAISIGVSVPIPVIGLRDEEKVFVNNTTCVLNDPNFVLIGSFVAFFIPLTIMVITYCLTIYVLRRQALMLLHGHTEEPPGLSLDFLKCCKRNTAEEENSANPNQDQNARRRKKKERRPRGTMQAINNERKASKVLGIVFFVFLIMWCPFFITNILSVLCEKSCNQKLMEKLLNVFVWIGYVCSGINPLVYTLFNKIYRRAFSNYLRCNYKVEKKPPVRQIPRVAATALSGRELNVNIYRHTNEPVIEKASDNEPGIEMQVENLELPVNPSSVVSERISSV
Nature of the data set: NIMH PDSP binding screen. The conditions noted are these: read-out: Inhibition (%) 5-HT2C.

The term solubility denotes the concentration that dissolves in the medium under given conditions. Usually IC50 stands for the point on the concentration scale where inhibition reaches its midpoint. The low end stands for greater potency in that assay, the high end for weaker potency in that assay. Broadly, the half-life is the time in which the quantity being followed falls by half. A higher half-life goes with slow loss. For orientation: microsomal CLint means a measure of how fast metabolising enzymes remove a compound, apart from limits set by blood flow. A low value points to slow turnover.

Each structure is given as a SMILES string. In brackets after ≈: the same amount, converted by molar mass.

Mu opioid (MOR), sequence (P35372 whole entry): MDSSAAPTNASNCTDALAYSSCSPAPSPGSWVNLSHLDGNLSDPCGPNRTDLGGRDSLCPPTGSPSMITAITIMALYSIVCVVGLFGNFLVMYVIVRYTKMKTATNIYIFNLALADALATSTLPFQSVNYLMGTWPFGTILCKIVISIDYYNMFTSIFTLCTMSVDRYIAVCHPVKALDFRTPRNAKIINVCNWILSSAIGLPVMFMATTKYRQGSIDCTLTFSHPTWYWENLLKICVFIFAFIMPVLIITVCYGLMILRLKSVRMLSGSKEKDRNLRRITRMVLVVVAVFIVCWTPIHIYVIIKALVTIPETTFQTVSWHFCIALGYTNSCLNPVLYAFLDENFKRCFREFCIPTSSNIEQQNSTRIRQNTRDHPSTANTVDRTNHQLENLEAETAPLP
Delta opioid (DOR), sequence (P41143 whole entry): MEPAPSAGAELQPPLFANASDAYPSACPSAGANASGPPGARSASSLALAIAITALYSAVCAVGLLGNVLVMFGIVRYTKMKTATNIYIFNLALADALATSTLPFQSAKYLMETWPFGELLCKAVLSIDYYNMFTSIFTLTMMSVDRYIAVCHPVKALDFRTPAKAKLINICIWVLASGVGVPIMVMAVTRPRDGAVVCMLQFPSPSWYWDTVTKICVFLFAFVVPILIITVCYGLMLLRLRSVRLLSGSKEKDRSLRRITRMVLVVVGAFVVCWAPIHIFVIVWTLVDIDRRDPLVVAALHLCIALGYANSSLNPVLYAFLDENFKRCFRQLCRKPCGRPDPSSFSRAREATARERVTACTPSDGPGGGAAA
5-HT2A, sequence (P28223 whole entry, species assumed): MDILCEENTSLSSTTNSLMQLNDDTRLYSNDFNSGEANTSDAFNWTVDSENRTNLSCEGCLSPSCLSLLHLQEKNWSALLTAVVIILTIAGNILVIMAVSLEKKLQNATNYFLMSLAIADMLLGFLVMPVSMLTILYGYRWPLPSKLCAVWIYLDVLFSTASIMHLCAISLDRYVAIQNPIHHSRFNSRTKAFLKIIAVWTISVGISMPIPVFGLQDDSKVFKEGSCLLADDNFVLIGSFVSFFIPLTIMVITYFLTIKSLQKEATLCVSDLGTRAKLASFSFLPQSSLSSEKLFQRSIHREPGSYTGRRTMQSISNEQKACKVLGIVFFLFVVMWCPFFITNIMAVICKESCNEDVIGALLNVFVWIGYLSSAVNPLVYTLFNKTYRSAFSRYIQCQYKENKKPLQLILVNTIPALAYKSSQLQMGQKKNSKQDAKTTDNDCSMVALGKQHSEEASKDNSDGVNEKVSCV

As to `O=C(Nc1ccc(-c2cnc3ccccc3n2)cc1)C1CCN(S(=O)(=O)c2ccccc2Cl)CC1` [Compound 4m, 1-((2-chlorophenyl)sulfonyl)-N-(4-(quinoxalin-2-yl)phenyl)piperidine-4-carboxamide], the inhibition at 10 µM in data set [1] is 1.96 ± 1.88%; in [4], -1 ± 1.63%; in [5] it was -0.23 ± 11.9%; in [8], 5.59 ± 6.57%; in data set [9], 22.2 ± 6.67%; in [11] it was -18.2 ± 3.45%. Also, in data set [2], the solubility fell in the range of 31 to 63 µM (≈ 15.7 to 31.9 µg/mL). The IC50 in [3] came to 0.7 nM; in data set [6], 2.9 nM; in [7], 39.1 nM. This molecule also yielded a half-life at 1 µM in data set [10] of 26 min. The molecule further returned a microsomal CLint at 1 µM in data set [10] of 52.6 µL/min/mg.
